In ChEMBL document CHEMBL2412955, “Synthesis and antibacterial activities of N-substituted-glycinyl 1H-1,2,3-triazolyl oxazolidinones” (2013):
Converted amounts (≈) assume the structure as drawn.

Legend:
Assay type in all cases: functional
Enterococcus [1] = assay: Antibacterial activity against vancomycin-resistant Enterococcus after 18 hrs by NCCLS agar dilution method
Summary of the method: (§1)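 Clinical isolates were tested by agar dilution on Mueller-Hinton agar with drug dilutions from 0.12 to 64 µg/ml. Test compounds were dissolved in 80% DMSO in water. Final inoculum was 10^7 CFU/ml, incubated at 35 °C for 18 h. MIC was the lowest concentration inhibiting visible growth.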

Moraxella catarrhalis [2] = assay: Antibacterial activity against Moraxella catarrhalis clinical isolate 112 after 18 hrs by NCCLS agar dilution method; settings: clinical isolate 112, 18 h
Summary of the method: (§2)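 NCCLS agar dilution on Mueller-Hinton agar with 5% sheep blood added to support growth. Drug dilutions 0.12–64 µg/ml. Test agents in 80% DMSO in water, linezolid in 40% water in ethanol. Final inoculum 10^7 CFU/ml, 18 h at 35 °C. MIC read as the lowest concentration with no visible growth.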

Staphylococcus [3] = assay: Antibacterial activity against methicillin-susceptible coagulase-negative Staphylococcus after 18 hrs by NCCLS agar dilution method; summary of the method: as §1
Moraxella catarrhalis [4] = assay: Antibacterial activity against Moraxella catarrhalis clinical isolate 2824 after 18 hrs by NCCLS agar dilution method; settings: clinical isolate 2824, 18 h; summary of the method: as §2
Staphylococcus aureus [5] = assay: Antibacterial activity against methicillin-resistant Staphylococcus aureus after 18 hrs by NCCLS agar dilution method; summary of the method: as §1
Moraxella catarrhalis [6] = assay: Antibacterial activity against Moraxella catarrhalis ATCC 8176 after 18 hrs by NCCLS agar dilution method; settings: ATCC 8176, 18 h; summary of the method: as §2
Streptococcus pneumoniae [7] = assay: Antibacterial activity against penicillin-resistant Streptococcus pneumoniae after 18 hrs by NCCLS agar dilution method
Summary of the method: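 Agar dilution was run on Mueller-Hinton agar supplemented with 5% sheep blood, with drug dilutions from 0.12 to 64 µg/ml. Test compounds were dissolved in 80% DMSO in water. Final inoculum was 10^7 CFU/ml, incubated at 35 °C for 18 h. MIC was the lowest concentration preventing visible growth.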

Enterococcus [8] = assay: Antibacterial activity against vancomycin-susceptible Enterococcus after 18 hrs by NCCLS agar dilution method; summary of the method: as §1
Staphylococcus aureus [9] = assay: Antibacterial activity against methicillin-susceptible Staphylococcus aureus after 18 hrs by NCCLS agar dilution method; summary of the method: as §1
Escherichia coli = assay: Antibacterial activity against Escherichia coli ATCC 25922 after 18 hrs by NCCLS agar dilution method; settings: ATCC 25922, 18 h
Summary of the method: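 Agar dilution per NCCLS on Mueller-Hinton agar, drug dilutions 0.12–64 µg/ml. Linezolid dissolved in 40% water in ethanol, vancomycin in water, test agents in 80% DMSO in water. Inoculum 10^7 CFU/ml (final), incubated 35 °C for 18 h. MIC is the lowest concentration preventing visible growth.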

Moraxella catarrhalis [10] = assay: Antibacterial activity against Moraxella catarrhalis clinical isolate 36 after 18 hrs by NCCLS agar dilution method; settings: clinical isolate 36, 18 h; summary of the method: as §2
Moraxella catarrhalis [11] = assay: Antibacterial activity against Moraxella catarrhalis clinical isolate 138 after 18 hrs by NCCLS agar dilution method; settings: clinical isolate 138, 18 h; summary of the method: as §2
Moraxella catarrhalis [12] = assay: Antibacterial activity against Moraxella catarrhalis clinical isolate 1 after 18 hrs by NCCLS agar dilution method; settings: clinical isolate 1, 18 h; summary of the method: as §2
Moraxella catarrhalis [13] = assay: Antibacterial activity against Moraxella catarrhalis clinical isolate 3447 after 18 hrs by NCCLS agar dilution method; settings: clinical isolate 3447, 18 h; summary of the method: as §2
Moraxella catarrhalis [14] = assay: Antibacterial activity against Moraxella catarrhalis clinical isolate 125 after 18 hrs by NCCLS agar dilution method; settings: clinical isolate 125, 18 h; summary of the method: as §2
Haemophilus influenzae = assay: Antibacterial activity against Haemophilus influenzae ATCC 49247 after 18 hrs by NCCLS agar dilution method; settings: ATCC 49247, 18 h; summary of the method: as §2
Staphylococcus aureus [15] = assay: Antibacterial activity against Staphylococcus aureus ATCC 25923 after 18 hrs by […] in presence of human plasma; settings: ATCC 25923, Plasma
Summary of the method: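 To gauge plasma protein binding and/or plasma instability, MIC was determined in Mueller-Hinton broth containing 50% human plasma. Linezolid served as a reference agent. Ratio compares this MIC with the MIC obtained without plasma.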

Staphylococcus aureus [16] = assay: Antibacterial activity against Staphylococcus aureus ATCC 25923 after 18 hrs by NCCLS agar dilution method; settings: ATCC 25923, 18 h
Summary of the method: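 Plain Mueller-Hinton agar, agar dilution per NCCLS, concentrations 0.12–64 µg/ml. Test agents in 80% DMSO in water, linezolid in 40% water in ethanol, vancomycin in water. Final inoculum 10^7 CFU/ml, 35 °C for 18 h. MIC = lowest concentration inhibiting visible growth.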

Staphylococcus [17] = assay: Antibacterial activity against methicillin-resistant coagulase-negative Staphylococcus after 18 hrs by NCCLS agar dilution method; summary of the method: as §1
Moraxella catarrhalis [18] = assay: Antibacterial activity against Moraxella catarrhalis clinical isolate 255 after 18 hrs by NCCLS agar dilution method; settings: clinical isolate 255, 18 h; summary of the method: as §2
Enterococcus [19] = assay: Ratio of PH027 MIC to compound MIC for vancomycin-susceptible Enterococcus
Enterococcus [20] = assay: Ratio of linezolid MIC to compound MIC for vancomycin-susceptible Enterococcus
Staphylococcus [21] = assay: Ratio of PH084 MIC to compound MIC for methicillin-susceptible coagulase-negative Staphylococcus
Staphylococcus [22] = assay: Ratio of PH027 MIC to compound MIC for methicillin-susceptible coagulase-negative Staphylococcus
Staphylococcus aureus [23] = assay: Ratio of linezolid MIC to compound MIC for methicillin-susceptible Staphylococcus aureus
Staphylococcus aureus [24] = assay: Ratio of PH084 MIC to compound MIC for methicillin-susceptible Staphylococcus aureus
Streptococcus pneumoniae [25] = assay: Ratio of PH027 MIC to compound MIC for penicillin-resistant Streptococcus pneumoniae
Streptococcus pneumoniae [26] = assay: Ratio of linezolid MIC to compound MIC for penicillin-resistant Streptococcus pneumoniae
Streptococcus pneumoniae [27] = assay: Ratio of PH084 MIC to compound MIC for penicillin-resistant Streptococcus pneumoniae
Staphylococcus aureus [28] = assay: Ratio of PH027 MIC to compound MIC for methicillin-susceptible Staphylococcus aureus
Enterococcus [29] = assay: Ratio of PH084 MIC to compound MIC for vancomycin-susceptible Enterococcus
Moraxella catarrhalis [30] = assay: Ratio of linezolid MIC to compound MIC for Moraxella catarrhalis ATCC 8176
Staphylococcus [31] = assay: Ratio of linezolid MIC to compound MIC for methicillin-susceptible coagulase-negative Staphylococcus

Cc1cn(C[C@H]2CN(c3ccc(N4CCN(C(=O)CNC(=O)c5cccnc5)CC4)c(F)c3)C(=O)O2)nn1
MIC (Enterococcus [1]): 1 µg/mL (≈ 1.91 µM) | MIC (Moraxella catarrhalis [2]): 4 µg/mL (≈ 7.65 µM) | MIC (Staphylococcus [3]): 1 µg/mL (≈ 1.91 µM) | MIC (Moraxella catarrhalis [4]): 8 µg/mL (≈ 15.3 µM) | MIC (Staphylococcus aureus [5]): 1 µg/mL (≈ 1.91 µM) | MIC (Moraxella catarrhalis [6]): 8 µg/mL (≈ 15.3 µM) | MIC (Streptococcus pneumoniae [7]): 0.25 µg/mL (≈ 0.478 µM) | MIC (Enterococcus [8]): 1 µg/mL (≈ 1.91 µM) | MIC (Staphylococcus aureus [9]): 1 µg/mL (≈ 1.91 µM) | MIC (Escherichia coli): > 64 µg/mL | MIC (Moraxella catarrhalis [10]): > 4 µg/mL | MIC (Moraxella catarrhalis [11]): 4 µg/mL (≈ 7.65 µM) | MIC (Moraxella catarrhalis [12]): > 4 µg/mL | MIC (Moraxella catarrhalis [13]): 8 µg/mL (≈ 15.3 µM) | MIC (Moraxella catarrhalis [14]): 4 µg/mL (≈ 7.65 µM) | MIC (Haemophilus influenzae): 8 µg/mL (≈ 15.3 µM) | MIC (Staphylococcus aureus [15]): 4 µg/mL | MIC (Staphylococcus aureus [16]): 2 µg/mL (≈ 3.83 µM) | MIC (Staphylococcus [17]): 1 µg/mL (≈ 1.91 µM) | MIC (Moraxella catarrhalis [18]): 4 µg/mL (≈ 7.65 µM)

O=C(NCC(=O)N1CCN(c2ccc(N3C[C@H](Cn4ccnn4)OC3=O)cc2F)CC1)c1cccs1
MIC (Enterococcus [1]): 1 µg/mL (≈ 1.95 µM) | MIC (Moraxella catarrhalis [2]): 8 µg/mL (≈ 15.6 µM) | MIC (Staphylococcus [3]): 0.5 µg/mL (≈ 0.974 µM) | MIC (Moraxella catarrhalis [4]): 8 µg/mL (≈ 15.6 µM) | MIC (Staphylococcus aureus [5]): 0.5 µg/mL (≈ 0.974 µM) | MIC (Moraxella catarrhalis [6]): 8 µg/mL (≈ 15.6 µM) | MIC (Streptococcus pneumoniae [7]): 0.5 µg/mL (≈ 0.974 µM) | MIC (Enterococcus [8]): 1 µg/mL (≈ 1.95 µM) | MIC (Staphylococcus aureus [9]): 0.5 µg/mL (≈ 0.974 µM) | MIC (Escherichia coli): > 64 µg/mL | MIC (Moraxella catarrhalis [10]): 8 µg/mL (≈ 15.6 µM) | MIC (Moraxella catarrhalis [11]): 8 µg/mL (≈ 15.6 µM) | MIC (Moraxella catarrhalis [12]): 8 µg/mL (≈ 15.6 µM) | MIC (Moraxella catarrhalis [13]): 8 µg/mL (≈ 15.6 µM) | MIC (Moraxella catarrhalis [14]): 8 µg/mL (≈ 15.6 µM) | MIC (Haemophilus influenzae): 16 µg/mL (≈ 31.2 µM) | MIC (Staphylococcus aureus [15]): 8 µg/mL | MIC (Staphylococcus aureus [16]): 1 µg/mL (≈ 1.95 µM) | MIC (Staphylococcus [17]): 0.5 µg/mL (≈ 0.974 µM) | MIC (Moraxella catarrhalis [18]): 8 µg/mL (≈ 15.6 µM)

O=C(NCC(=O)N1CCN(c2ccc(N3C[C@H](Cn4ccnn4)OC3=O)cc2F)CC1)c1ccc([N+](=O)[O-])o1
Ratio (Enterococcus [19]): 4 | MIC (Enterococcus [1]): 0.25 µg/mL (≈ 0.461 µM) | Ratio (Enterococcus [20]): 4 | MIC (Moraxella catarrhalis [2]): 1 µg/mL (≈ 1.84 µM) | Ratio (Staphylococcus [21]): 4 | MIC (Staphylococcus [3]): 0.06 µg/mL (≈ 0.111 µM) | Ratio (Staphylococcus [22]): 4 | MIC (Moraxella catarrhalis [4]): 1 µg/mL (≈ 1.84 µM) | Ratio (Staphylococcus aureus [23]): 4 | MIC (Staphylococcus aureus [5]): 0.06 µg/mL (≈ 0.111 µM) | MIC (Moraxella catarrhalis [6]): 1 µg/mL (≈ 1.84 µM) | MIC (Streptococcus pneumoniae [7]): < 0.25 µg/mL | MIC (Enterococcus [8]): 0.25 µg/mL (≈ 0.461 µM) | Ratio (Staphylococcus aureus [24]): 4 | MIC (Staphylococcus aureus [9]): 0.06 µg/mL (≈ 0.111 µM) | MIC (Escherichia coli): > 64 µg/mL | Ratio (Streptococcus pneumoniae [25]): 4 | MIC (Moraxella catarrhalis [10]): 1 µg/mL (≈ 1.84 µM) | Ratio (Streptococcus pneumoniae [26]): 4 | Ratio (Streptococcus pneumoniae [27]): 4 | MIC (Moraxella catarrhalis [11]): 1 µg/mL (≈ 1.84 µM) | MIC (Moraxella catarrhalis [12]): 1 µg/mL (≈ 1.84 µM) | MIC (Moraxella catarrhalis [13]): 1 µg/mL (≈ 1.84 µM) | MIC (Moraxella catarrhalis [14]): 1 µg/mL (≈ 1.84 µM) | Ratio (Staphylococcus aureus [28]): 4 | Ratio (Enterococcus [29]): 4 | MIC (Haemophilus influenzae): 8 µg/mL (≈ 14.7 µM) | MIC (Staphylococcus aureus [15]): < 0.25 µg/mL | MIC (Staphylococcus aureus [16]): < 0.25 µg/mL | Ratio (Moraxella catarrhalis [30]): 8 | MIC (Staphylococcus [17]): 0.06 µg/mL (≈ 0.111 µM) | Ratio (Staphylococcus [31]): 4 | MIC (Moraxella catarrhalis [18]): 1 µg/mL (≈ 1.84 µM)

Cc1cn(C[C@H]2CN(c3ccc(N4CCN(C(=O)CNC(=O)c5ccc([N+](=O)[O-])o5)CC4)c(F)c3)C(=O)O2)nn1
Ratio (Enterococcus [19]): 4 | MIC (Enterococcus [1]): 0.5 µg/mL (≈ 0.898 µM) | Ratio (Enterococcus [20]): 4 | MIC (Moraxella catarrhalis [2]): 1 µg/mL (≈ 1.8 µM) | Ratio (Staphylococcus [21]): 4 | MIC (Staphylococcus [3]): 0.06 µg/mL (≈ 0.108 µM) | Ratio (Staphylococcus [22]): 4 | MIC (Moraxella catarrhalis [4]): 1 µg/mL (≈ 1.8 µM) | Ratio (Staphylococcus aureus [23]): 4 | MIC (Staphylococcus aureus [5]): 0.06 µg/mL (≈ 0.108 µM) | MIC (Moraxella catarrhalis [6]): 0.5 µg/mL (≈ 0.898 µM) | MIC (Streptococcus pneumoniae [7]): < 0.25 µg/mL | MIC (Enterococcus [8]): 0.25 µg/mL (≈ 0.449 µM) | Ratio (Staphylococcus aureus [24]): 4 | MIC (Staphylococcus aureus [9]): 0.06 µg/mL (≈ 0.108 µM) | MIC (Escherichia coli): 16 µg/mL (≈ 28.8 µM) | Ratio (Streptococcus pneumoniae [25]): 4 | MIC (Moraxella catarrhalis [10]): 1 µg/mL (≈ 1.8 µM) | Ratio (Streptococcus pneumoniae [26]): 4 | Ratio (Streptococcus pneumoniae [27]): 4 | MIC (Moraxella catarrhalis [11]): 1 µg/mL (≈ 1.8 µM) | MIC (Moraxella catarrhalis [12]): 1 µg/mL (≈ 1.8 µM) | MIC (Moraxella catarrhalis [13]): 1 µg/mL (≈ 1.8 µM) | MIC (Moraxella catarrhalis [14]): 1 µg/mL (≈ 1.8 µM) | Ratio (Staphylococcus aureus [28]): 4 | Ratio (Enterococcus [29]): 4 | MIC (Haemophilus influenzae): 2 µg/mL (≈ 3.59 µM) | MIC (Staphylococcus aureus [15]): < 0.25 µg/mL | MIC (Staphylococcus aureus [16]): < 0.25 µg/mL | Ratio (Moraxella catarrhalis [30]): 16 | MIC (Staphylococcus [17]): 0.06 µg/mL (≈ 0.108 µM) | Ratio (Staphylococcus [31]): 4 | MIC (Moraxella catarrhalis [18]): 1 µg/mL (≈ 1.8 µM)
